Screens as filed in PubChem.
A selection: hits, their analogues and other compounds. The true share with any hit is near 6.3%.
M1 ag: activates the M1 muscarinic receptor; B-score at 10 µM; hit rate 3% among 64,000; CHO-M1 cells, Fluo-4 calcium fluorescence, agonist mode; hits give high values;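 active = fluorescence rise, raw or as B-score row- and column-corrected plate score, outside the 99.7% band of its plate's samples, either direction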
MT1-MMP txn act: MT1-MMP promoter transcription activation. HT1080 MT1-MMP promoter luciferase reporter, luminescence, overnight; hits give high values. activation factor at 10 µM. hit rate 0.16% among 86,000. AID 750;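 active = activation factor of at least 2 for MT1-MMP transcription at 10 µM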
SF-1 act: activators of human nuclear receptor SF-1; CHO-K1 Gal4-SF-1 LBD luciferase reporter; % increase over DMSO SF-1-specific signal; Q13285; activation, % at 10 µM; hit rate 1.9% among 65,000; AID 522;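 active = activation above the mean activation of all tested compounds plus 3 SD, cut at about 50% in these data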
Target sequence (Q13285 whole entry, looked up, the tested form may be a part): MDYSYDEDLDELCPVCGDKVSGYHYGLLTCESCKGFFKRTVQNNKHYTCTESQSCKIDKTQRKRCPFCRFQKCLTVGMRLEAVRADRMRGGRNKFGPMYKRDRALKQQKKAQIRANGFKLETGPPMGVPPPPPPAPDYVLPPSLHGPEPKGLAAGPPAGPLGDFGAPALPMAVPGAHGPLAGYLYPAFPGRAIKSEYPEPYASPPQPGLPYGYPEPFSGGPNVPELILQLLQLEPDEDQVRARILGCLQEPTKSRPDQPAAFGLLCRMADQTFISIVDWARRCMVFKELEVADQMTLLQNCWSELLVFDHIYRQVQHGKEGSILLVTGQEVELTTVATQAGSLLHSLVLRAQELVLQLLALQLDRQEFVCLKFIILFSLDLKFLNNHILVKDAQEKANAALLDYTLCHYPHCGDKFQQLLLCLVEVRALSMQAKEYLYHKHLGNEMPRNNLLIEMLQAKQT
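Test system: CHO-K1 cells co-transfected with Gal4 DBD–human SF-1 LBD, 5xGal4 luciferase reporter. Quantity: 4,000 cells per well. Compound: 10 µM only. Incubation: compound added 1 h post-seeding, 20 h exposure at 37 °C, 5% CO2. Detection: SteadyLite luciferase luminescence. Replication: one test per compound.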
RORA act: activates the human nuclear receptor RORA; activation, % at 10 µM; hit rate 1.5% among 65,000; P35398; AID 560; CHO-K1 Gal4-RORA LBD luciferase reporter, luminescence; percent increase over mock-subtracted basal signal;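 active = activation above the mean of all tested compounds plus 3 SD, cut at about 49% in these data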;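 note: 0% = DMSO-treated RORA cells and 100% = added signal equal to DMSO minus mock-transfected cells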
M1 antagonist: blocks the rat M1 muscarinic receptor response to acetylcholine | P08482 | CHO-M1 cells, Fluo-4 calcium, ACh EC80 antagonist mode; hits give low values | B-score at 10 µM | hit rate 3.4% among 64,000 | AID 628;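 active = calcium fluorescence response, raw or row-and-column corrected B-score, differing from the plate sample mean either way at a set confidence level, mostly lower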
The depositor's hits bear a star; / = not tested or not shown.

SMILES	M1 ag	MT1-MMP txn act	SF-1 act	RORA act	M1 antagonist
CCN(CC)c1ccc(NC(=O)c2cccc(C)c2OC)c(C)c1	0.973	1.7	65.6*	72.8*	0
Brc1ccc(Nc2nc3ccccc3n3nnnc23)cc1	/	1.3	/	/	/
Cn1c(/N=C/c2cc(Cl)ccc2O)nc2ccccc21	2.47*	1.1	5.6	28.4	0.323
CC(C)(C)c1cc(NC(=O)C2CCCO2)no1 (configuration not stated)	-1.62	1.5	70.3*	8.5	-0.39
Cc1ccc(C(=O)Nc2ccc3c(c2)CCC3)o1	0.314	0.9	58.6*	15.7	0.448
O=S1(=O)N=C(N2CCCc3ccccc32)c2ccccc21	-0.433	0.9	19.0	-10.7	-0.354
COCCNC(=O)c1ccccc1NC(=O)COc1ccccc1	-1.08	1.2	-6.0	-3.3	2.09*
Cc1ccc(C(=O)Nc2sc3c(c2C(=O)O)CCCCC3)o1	1.48	0.5	32.9	76.8*	-0.0994
Cc1nc(C)c(C(=O)Nc2ccc(Oc3ccccc3)cc2)o1	-0.971	1.3	12.7	12.5	-0.922
c1coc(-c2nnc(NC3=NCCC3)o2)c1	-0.576	1.6	61.4*	31.6	-0.0236
O=C(Nc1cccc(-c2cn3ccsc3n2)c1)c1ccccc1	0.471	1.3	26.6	48.8*	-0.732
CCC1(C)OCC(Cn2c3ccccc3c3ccccc32)O1 (configuration not stated)	/	1.1	/	/	/
CC1CCN(S(=O)(=O)c2ccc(NC(=O)CN3CCCC(C)C3)cc2)CC1 (configuration not stated)	/	1.1	/	/	/
Clc1ccc2nc(N3CCN(c4ccccc4)CC3)sc2c1	/	0.8	71.6*	28.3	/
CCCNCc1cc(OC)c(OCCC)cc1Cl	/	1.1	/	/	/
Cc1ccc(-n2c(CSc3nc(C)cc(C)n3)nnc2SCC(=O)N2CCCC2)cc1	0.174	1	-0.5	-6.4	0.074
COc1cccc(C2=NOC(C(=O)NC(C)C)C2)c1 (configuration not stated)	-0.0135	1.3	3.0	-19.4	0.0625
CC1(C)OC(=O)C(=CNC(CCC(N)=O)C(=O)O)C(=O)O1 (configuration not stated)	-0.131	1.1	-7.3	-10.0	1.26*
c1c2c(cc3sc(N4CCOCC4)nc13)OCO2	-0.759	0.8	58.0*	33.5	-0.415
CCc1ccc2nc(NC3=NCN(CCN4CCOCC4)CN3)nc(C)c2c1	-0.0584	1	-10.7	19.7	-3.27*
CC(C)Nc1ncnc2c1cnn2-c1ccc(Cl)cc1	0.801	/	14.5	10.7	-2.85
O=C(NCC1CCCO1)c1ccc(CS(=O)(=O)Cc2ccc(F)cc2)o1 (configuration not stated)	0.112	1.2	7.0	-19.6	-0.224
COc1cccc(C(=O)Nc2ncc3c(n2)CC(c2ccc(OC)cc2OC)CC3=O)c1 (configuration not stated)	-0.721	1	56.6*	18.1	0.805
Cc1occc1C(=O)Nc1ccc2c(c1)CCC2	0.866	0.8	74.7*	54.8*	-0.141
CC(C)(C)NC(=O)c1cccc(NC(=O)c2ccc(NC(=O)c3ccco3)cc2)c1	1.33	1	1.9	-3.1	-1.14
SMILES	M1 ag	MT1-MMP txn act	SF-1 act	RORA act	M1 antagonist
O=C(c1cccc(COc2ccc(Cl)cc2Cl)c1)N1CCN(c2ccccn2)CC1	0.367	/	75.5*	28.9	0
O=C(CSc1nnc2c3c4c(sc3ncn12)CCCC4)NCc1ccco1	-0.143	1.2	-14.4	-4.9	0.301
Cc1nnc(N2C(=O)C(O)=C(C(=O)c3ccco3)C2c2ccc(F)cc2)s1 (configuration not stated)	17.8*	/	-11.4	11.9	-0.283
CC(=O)C1=C(NC(=O)c2ccc(F)cc2)CC2C1C2(C)C (configuration not stated)	/	1.2	/	/	/
CCOC(=O)N1CCN(C(=O)c2ccc3c(=O)n(Cc4ccccc4OC)c(=S)[nH]c3c2)CC1	/	1.2	/	/	/
CCn1c(-c2ccco2)nc2ccccc21	1.81	1.3	42.4	6.7	-0.599
O=C(Nc1ccccc1C(=O)N1CCOCC1)c1cccnc1	/	1.1	/	/	/
Cc1nc2ccccc2c2oc(C(=O)N3CCN(C(=O)c4ccco4)CC3)cc12	-0.409	1.1	-1.9	-19.7	0.681
CCOC(=O)c1ccc(NC(=O)N2CC(C)OC(C)C2)cc1 (configuration not stated)	-0.384	2*	5.8	0.2	-0.278
CC(=O)Oc1cccc(/C=c2\sc3nc(-c4ccco4)nn3c2=O)c1	-0.295	1.4	-9.6	-21.4	0.0755
CC(=O)Nc1ccc(C(=O)OCCC(C)C)cc1	-0.267	1.2	27.4	51.2*	-0.04
CCCC(=O)Nc1ccc2oc(-c3ccc(OC)c(Br)c3)nc2c1	0.0888	1.3	62.1*	79.6*	0.00901
O=C(OCC(=O)N1CCc2ccccc21)C1=COCCO1	0.696	1.2	1.5	4.3	0.0693
Cc1ccc2cc(CN(CC3CCCO3)C(=O)c3ccco3)c(=O)[nH]c2c1C (configuration not stated)	-1.59	1	15.2	2.3	-0.00638
Clc1ccc(-n2ncc3c(NCc4cccs4)ncnc32)cc1	-0.711	1.6	73.6*	43.6	-1.09
CCOC(=O)C1C(=O)NC(N2CCCCC2)=NC1c1ccco1 (configuration not stated)	2	1	-4.6	-13.1	-0.152
CC(C)NC(=O)CN(CCc1ccccc1)S(C)(=O)=O	-0.0124	1.1	-20.9	-4.4	0.365
CCN(CC)S(=O)(=O)c1ccc(Nc2nc3ccccc3n3nnnc23)cc1	-0.784	1.6	49.4	70.2*	0.212
COc1cc2c(cc1NC(=O)C(C)OC(=O)C1CC(=O)N(Cc3ccco3)C1)oc1ccccc12 (configuration not stated)	/	2.1*	/	/	/
Cc1ccc2cc(CCNC(=O)c3ccco3)c(=O)[nH]c2c1C	-0.509	1.5	63.3*	50.9*	0.221
Cc1ncoc1C(=O)Nc1ccc(Oc2ccccc2)cc1	-2.45	1.7	58.7*	32.1	-1.7
Cn1c(Cl)cnc1C(O)c1ccccc1 (configuration not stated)	-0.374	1.2	-25.0	-14.7	0.484
Cc1cc2c(c(=O)n1CCCn1ccnc1)C(c1ccco1)C(C#N)=C(N)O2 (configuration not stated)	0.392	1	-5.3	-21.8	-0.835
CCOC(=O)N1CCC(NC(=O)c2cc3c(-c4ccc(OC)c(OC)c4)nn(C)c3s2)CC1	3.18	1.1	10.7	-2.3	-0.677
CC(C)c1ccc(NC(=O)c2cccnc2)cc1	-0.235	1.3	34.2	69.3*	-0.423
Cc1cccc2cc(CN(CCN3CCOCC3)C(=O)NCc3ccccc3)c(=O)[nH]c12	0.717	1.1	18.7	-8.2	-1.36
Clc1cccc2sc(N3CCOCC3)nc12	-0.173	2.1*	35.5	0.9	0.456
CCCC(C)C(=O)Nc1ccc(C(N)=O)cc1 (configuration not stated)	0.266	1.1	6.4	-7.5	0.152
O=C(COc1ccc2ccccc2c1Br)Nc1ncn[nH]1	-0.818	1	4.0	-2.3	-1.3
